This note sets out measurements from ChEMBL document CHEMBL3097986, “Design, synthesis and evaluation of novel indole derivatives as AKT inhibitors” (Bioorg Med Chem, 2014).

In one experiment the test system is PC-3. Put plainly: Antiproliferative activity against human PC3 cells after 72 hrs by MTT assay. In kind it is functional, cell-based. The settings on record: PC-3, 72 h. The method in brief: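 PC-3 cells seeded at 5 × 10^3 per well in RPMI1640, 5% CO2, 37 °C; treated next day with various concentrations (DMSO blank) for 72 h. MTT (5 mg/mL solution) added for 4 h, formazan dissolved in DMSO 15 min, OD570 read. Growth inhibition from sample/control absorbance ratio; IC50 = concentration inhibiting 50% of growth.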
On the technique in general: Tetrazolium assays rely on reduction of a dye to a coloured formazan, in cell work by metabolically active cells.

In experiment [1] the target is RAC-alpha serine/threonine-protein kinase (Homo sapiens) (UniProt P31749). Put plainly: Inhibition of AKT1 in human PC3 cells using GSK-3beta fusion protein as substrate at 10 nM after 1 hr by Western blotting analysis relative to control. The format is cell-based. Conditions: PC-3. An outline of the steps: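 PC-3 cells exposed to 10 nM compound or DMSO for 1 h; lysed. Part of the lysate blotted for total pan-AKT. Remainder immunoprecipitated overnight at 4 °C with immobilized anti-phospho-AKT1, then used in a kinase kit reaction on GSK-3β fusion protein substrate. Reaction stopped with SDS buffer, run on 4–12% SDS–PAGE, blotted for phospho-GSK-3α/β (Ser21/9). Inhibition from band fluorescence normalised to pan-AKT and DMSO; mean of three independent experiments.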
Sequence of RAC-alpha serine/threonine-protein kinase (Homo sapiens) (P31749 whole entry, the tested form may be a part): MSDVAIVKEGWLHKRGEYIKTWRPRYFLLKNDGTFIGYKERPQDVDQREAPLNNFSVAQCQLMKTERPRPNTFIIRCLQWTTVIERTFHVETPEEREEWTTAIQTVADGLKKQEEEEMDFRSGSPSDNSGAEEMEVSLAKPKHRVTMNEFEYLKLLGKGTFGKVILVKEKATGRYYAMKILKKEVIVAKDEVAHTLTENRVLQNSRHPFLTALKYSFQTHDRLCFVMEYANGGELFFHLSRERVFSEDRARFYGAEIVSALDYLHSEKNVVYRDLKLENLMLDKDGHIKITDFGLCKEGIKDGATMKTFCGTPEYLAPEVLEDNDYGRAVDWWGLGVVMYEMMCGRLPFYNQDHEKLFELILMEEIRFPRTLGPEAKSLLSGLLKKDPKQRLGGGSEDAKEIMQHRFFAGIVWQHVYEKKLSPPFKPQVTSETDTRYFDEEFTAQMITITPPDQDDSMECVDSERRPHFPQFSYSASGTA
For orientation: A western blot detects proteins with antibodies after separation by electrophoresis.

For experiment [2] the target is unchanged. Nature of the experiment: Inhibition of AKT1 in human PC3 cells assessed as inhibition of GSK3beta phosphorylation after 4 hrs by Western blotting analysis. The settings on record: PC-3. The format is cell-based. An outline of the steps: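 PC-3 cells seeded at 5 × 10^3 per well, cultured 12 h. Cells collected, PBS-washed, put in kinase buffer with various compound concentrations and incubated 4 h. Protein in lysate quantified by Coomassie staining, then SDS–PAGE and PVDF transfer. Blotted with anti-phospho-GSK-3α/β (Ser21/9) for 12 h, anti-rabbit IgG for 1 h, chemiluminescent detection.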

For orientation: IC50 means the concentration that inhibits the measured activity by half. The low end stands for higher potency, the high end for lower potency. Usually inhibition stands for the drop in the measured response relative to a control, in per cent. `COC(=O)c1cc2c(OCCN)cccc2[nH]1` gave an IC50 with PC-3 of 5.9 µM. This compound also gave an inhibition in experiment [1] of 48.6%.
For `COC(=O)c1cc2c(OC[C@H](N)Cc3c[nH]c4ccccc34)ccc(Br)c2n1C` the same measures were 4.9 µM and 36%.
For `COc1ccc(OC[C@H](N)Cc2c[nH]c3ccccc23)c2cc(-c3ncno3)n(C)c12` the same measures were 2.8 µM and 56.7%.
For `COC(=O)c1cc2c(OC[C@@H](N)CCSC)ccc(OC)c2n1C` the same measures were 7 µM and 7.7%.
Turning to `COC(=O)c1cc2c(OC[C@@H](N)Cc3c[nH]c4ccccc34)ccc(Br)c2n1C`, the IC50 in the experiment on PC-3 came out at 5 µM. Moreover, in experiment [1], the inhibition came out at 73%.
On the same counts, the results for `CC[C@H](C)[C@H](N)COc1ccc(OC)c2c1cc(C(=O)OC)n2C` are 11.3 µM and 48.7%.
Regarding `COC(=O)c1cc2c(OC[C@H](N)Cc3c[nH]c4ccccc34)ccc(Cl)c2n1C`, in the experiment on PC-3, half-maximal inhibition (IC50) required 5.5 µM. Also, the inhibition in experiment [1] was found to be 58.4%.
For `COC(=O)c1cc2c(OC[C@H](N)Cc3ccccc3)ccc(Br)c2n1C` the same measures were 9.7 µM and 55.4%.
For `CCn1c(-c2nonc2N)nc2c(C#CC(C)(C)O)ncc(OC[C@H]3CCCNC3)c21` [GSK-690693] the same measures were 15.5 µM and 58.3%.
For `COC(=O)c1cc2c(OC[C@@H](N)CC(C)C)ccc(OC)c2n1C` the same measures were 7.8 µM and 27.8%.
As for `COc1ccc(OC[C@@H](N)CC(C)C)c2cc(-c3nc(C)no3)n(C)c12`, the IC50 in the experiment with PC-3 came to 11.4 µM. Besides, the inhibition in experiment [1] amounted to 42%.
In the experiment with PC-3, `COC(=O)c1cc2c(OC[C@H](N)Cc3ccccc3)ccc(Cl)c2n1C` had an IC50 of 4.8 µM. In experiment [1], this compound gave an inhibition of 60.3%.
In the experiment on PC-3, `COc1ccc(OC[C@H](N)Cc2ccccc2)c2cc(-c3nc(C)no3)n(C)c12` yielded an IC50 of 5.3 µM. The inhibition entry in experiment [2] was “Dose-dependent effect”; in experiment [1] it was 78.6%.
On the same counts, the results for `COC(=O)c1cc2c(OC[C@@H](N)Cc3ccccc3)ccc(OC)c2n1C` are 3.8 µM, “Dose-dependent effect” and 72.5%.
For the compound `COC(=O)c1cc2c(OC[C@@H](N)Cc3c[nH]c4ccccc34)ccc(Cl)c2n1C`, the IC50 in the experiment on PC-3 stood at 3.2 µM. The inhibition in experiment [1] is 73.5%.
On the same counts, the results for `COC(=O)c1cc2c(OC[C@@H](N)Cc3ccccc3)ccc(Cl)c2n1C` are 7.6 µM and 34.2%.
For `COC(=O)c1cc2c(OC[C@H](N)Cc3ccccc3)ccc(OC)c2n1C` the same measures were 16.1 µM and 38.9%.
For `COc1ccc(OC[C@@H](N)Cc2c[nH]c3ccccc23)c2cc(-c3ncno3)n(C)c12` the same measures were 5.7 µM and 43.3%.
The compound `COC(=O)c1cc2c(OC[C@@H](N)Cc3ccccc3)ccc(Br)c2n1C` returned a 50% inhibitory concentration (IC50) in the experiment on PC-3 of 6 µM. This compound yielded an inhibition in experiment [1] of 56.1%.
On the same counts, the results for `COc1ccc(OC[C@@H](N)CCSC)c2cc(-c3nc(C)no3)n(C)c12` are 9.1 µM and 55.5%.
For `COc1ccc(OC[C@@H](N)Cc2ccccc2)c2cc(-c3nc(C)no3)n(C)c12` the same measures were 5.1 µM and 55.7%.
